In assay [1] the target is Calcium-dependent protein kinase 1 (Plasmodium falciparum) (UniProt P62344). In words: Binding affinity to wild-type Plasmodium falciparum full length CDPK1 (M1 to S524 residues) expressed in mammalian expression system assessed as residual binding level at 1 uM by Kinomescan method relative to control. The procedure, abridged: (§1)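 KinomeScan, an active site-directed competition binding panel of 468 kinases. The test compound was at 1 μM. The readout is remaining kinase binding as a percentage of the DMSO control. Scores above 35% were treated as weak binding and not listed.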

Assay [2] deals with Activin receptor type-1B (Homo sapiens) (UniProt P36896). The experiment in a line: Binding affinity to wild-type human ACVR1B (S187 to I505 residues) expressed in bacterial expression system assessed as residual binding level at 1 uM by Kinomescan method relative to control. The procedure, abridged:
as §1

The target in assay [3] is Mitogen-activated protein kinase; ERK1/ERK2 (Homo sapiens) (UniProt P27361+P28482). In words: Inhibition of ERK1/2 in human NCI-H1975 cells assessed as blocking of ERK1/2 pulldown at 1 uM in presence of TL13-68 incubated for 2 hrs by Western blot analysis. Type of assay: cell-based. The method in brief: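 H1975 or HCC827 cells treated with 1 μM compound or DMSO for 2 h, rinsed twice in cold PBS, and lysed in M-PER with protease/phosphatase inhibitors. Lysate rocked overnight at 4 °C with 1 μM TL13-68, then streptavidin pulldown with five cold washes. Bound kinases detected by Western blot. Two independent experiments.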

Assay [4] has as its target Bone morphogenetic protein receptor type-2 (Homo sapiens) (UniProt Q13873). In words: Binding affinity to wild-type human partial length BMPR2 (R179 to Q526 residues) expressed in mammalian expression system assessed as residual binding level at 1 uM by Kinomescan method relative to control.
Assay [5] deals with Tyrosine-protein kinase receptor UFO (Homo sapiens) (UniProt P30530). The experiment in a line: Binding affinity to wild-type human partial length AXL (R497 to Y821 residues) expressed in bacterial expression system assessed as residual binding level at 1 uM by Kinomescan method relative to control.
Tyrosine-protein kinase receptor UFO (Homo sapiens), sequence (P30530 whole entry, the tested form may be a part): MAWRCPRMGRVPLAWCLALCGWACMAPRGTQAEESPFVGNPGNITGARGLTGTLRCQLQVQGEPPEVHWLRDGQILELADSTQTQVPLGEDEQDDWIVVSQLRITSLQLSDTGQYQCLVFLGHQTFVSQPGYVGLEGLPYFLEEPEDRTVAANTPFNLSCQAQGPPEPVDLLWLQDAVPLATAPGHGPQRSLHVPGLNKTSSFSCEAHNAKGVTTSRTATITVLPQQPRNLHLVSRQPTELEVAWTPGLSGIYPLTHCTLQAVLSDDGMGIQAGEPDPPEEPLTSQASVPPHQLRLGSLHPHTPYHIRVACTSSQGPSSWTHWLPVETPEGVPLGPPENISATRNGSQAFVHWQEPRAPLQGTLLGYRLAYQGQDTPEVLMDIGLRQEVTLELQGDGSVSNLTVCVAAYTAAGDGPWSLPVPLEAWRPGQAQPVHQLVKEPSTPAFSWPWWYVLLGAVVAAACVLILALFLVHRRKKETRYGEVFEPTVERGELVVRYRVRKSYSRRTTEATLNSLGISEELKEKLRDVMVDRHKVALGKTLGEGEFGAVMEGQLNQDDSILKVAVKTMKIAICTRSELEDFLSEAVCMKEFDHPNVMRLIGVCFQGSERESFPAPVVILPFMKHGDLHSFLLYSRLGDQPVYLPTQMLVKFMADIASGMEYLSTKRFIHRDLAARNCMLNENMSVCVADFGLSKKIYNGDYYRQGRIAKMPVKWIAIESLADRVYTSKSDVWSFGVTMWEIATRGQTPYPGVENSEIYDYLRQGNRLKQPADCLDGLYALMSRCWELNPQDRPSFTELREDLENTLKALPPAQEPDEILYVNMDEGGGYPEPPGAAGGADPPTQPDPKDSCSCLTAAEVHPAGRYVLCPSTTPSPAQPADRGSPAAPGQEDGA
Assay [6] concerns the target Glycogen synthase kinase-3 alpha (Homo sapiens) (UniProt P49840). In words: Binding affinity to wild-type human full length GSK3A (M1 to S483 residues) expressed in bacterial expression system assessed as residual binding level at 1 uM by Kinomescan method relative to control. The method in brief: (§2)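 Active-site-directed KinomeScan competition binding panel covering 468 kinases, compound tested at 1 μM. Each readout is the kinase signal remaining with compound, expressed as a percentage of the DMSO control. […]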

Assay [7] deals with Tyrosine-protein kinase HCK (Homo sapiens, UniProt P08631). The experiment in a line: Inhibition of HCK (unknown origin).
The target in assay [8] is Serine/threonine-protein kinase 32B (Homo sapiens) (UniProt Q9NY57). The experiment in a line: Binding affinity to wild-type human full length YANK2 (M1 to S414 residues) expressed in bacterial expression system assessed as residual binding level at 1 uM by Kinomescan method relative to control.
Assay [9] addresses Beta-adrenergic receptor kinase 1 (Homo sapiens) (UniProt P25098). In words: Binding affinity to wild-type human full length GRK2 (M1 to L689 residues) expressed in mammalian expression system assessed as residual binding level at 1 uM by Kinomescan method relative to control. The procedure, abridged: as §2
In assay [10] the target is Mitogen-activated protein kinase kinase kinase kinase 3 (Homo sapiens) (UniProt Q8IVH8). The experiment in a line: Binding affinity to wild-type human partial length MAP4K3 (M1 to D301 residues) expressed in bacterial expression system assessed as residual binding level at 1 uM by Kinomescan method relative to control.
The target of assay [11] is Cytoplasmic tyrosine-protein kinase BMX (Homo sapiens) (UniProt P51813). The experiment in a line: Binding affinity to wild-type human full length BMX (M1 to H675 residues) expressed in bacterial expression system assessed as residual binding level at 1 uM by Kinomescan method relative to control. The method in brief: as §1
Cytoplasmic tyrosine-protein kinase BMX (Homo sapiens), sequence (P51813 whole entry, the tested form may be a part): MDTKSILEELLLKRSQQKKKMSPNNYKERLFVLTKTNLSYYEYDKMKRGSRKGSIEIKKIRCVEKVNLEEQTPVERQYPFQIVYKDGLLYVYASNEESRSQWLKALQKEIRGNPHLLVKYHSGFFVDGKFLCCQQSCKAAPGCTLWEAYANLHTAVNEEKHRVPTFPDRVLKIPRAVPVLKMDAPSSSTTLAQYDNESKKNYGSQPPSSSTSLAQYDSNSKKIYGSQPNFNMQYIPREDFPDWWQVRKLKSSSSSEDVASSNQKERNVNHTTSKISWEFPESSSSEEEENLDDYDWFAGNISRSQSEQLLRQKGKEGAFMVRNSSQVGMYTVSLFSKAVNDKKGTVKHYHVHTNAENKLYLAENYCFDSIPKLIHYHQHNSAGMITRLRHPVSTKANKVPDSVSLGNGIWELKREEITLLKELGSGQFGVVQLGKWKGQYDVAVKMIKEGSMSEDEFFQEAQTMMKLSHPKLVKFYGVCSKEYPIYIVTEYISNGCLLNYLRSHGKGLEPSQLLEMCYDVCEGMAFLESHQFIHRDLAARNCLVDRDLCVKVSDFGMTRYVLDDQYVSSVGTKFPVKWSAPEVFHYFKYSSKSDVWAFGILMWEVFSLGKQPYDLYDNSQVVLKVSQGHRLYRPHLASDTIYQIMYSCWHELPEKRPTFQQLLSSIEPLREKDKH
Assay [12] has as its target Bone morphogenetic protein receptor type-1B (Homo sapiens) (UniProt O00238). In words: Binding affinity to wild-type human partial length BMPR1B (D178 to L502 residues) expressed in mammalian expression system assessed as residual binding level at 1 uM by Kinomescan method relative to control.
The target in assay [13] is Calcium/calmodulin-dependent protein kinase type 1G (Homo sapiens) (UniProt Q96NX5). The experiment in a line: Binding affinity to wild-type human partial length CAMK1G (M1 to A342 residues) expressed in bacterial expression system assessed as residual binding level at 1 uM by Kinomescan method relative to control.
The target in assay [14] is Cyclin-dependent kinase 4/cyclin D1 (Homo sapiens) (UniProt P11802+P24385). In words: Binding affinity to wild-type human full length CDK4/cyclinD1 (M1 to E303 residues) expressed in mammalian expression system assessed as residual binding level at 1 uM by Kinomescan method relative to control. The method in brief: as §2
Assay [15] concerns the target Mitogen-activated protein kinase 12 (Homo sapiens) (UniProt P53778). In words: Binding affinity to wild-type human full length p38-gamma (M1 to L367 residues) expressed in mammalian expression system assessed as residual binding level at 1 uM by Kinomescan method relative to control. The procedure, abridged:
as §1

Assay [16] has as its target Cyclin-dependent kinase-like 3 (Homo sapiens) (UniProt Q8IVW4). The experiment in a line: Binding affinity to wild-type human partial length CDKL3 (M1 to D327 residues) expressed in bacterial expression system assessed as residual binding level at 1 uM by Kinomescan method relative to control.
The target of assay [17] is Myosin light chain kinase 2, skeletal/cardiac muscle (Homo sapiens) (UniProt Q9H1R3). The experiment in a line: Binding affinity to wild-type human partial length MYLK2 (D258 to K570 residues) expressed in bacterial expression system assessed as residual binding level at 1 uM by Kinomescan method relative to control.
Myosin light chain kinase 2, skeletal/cardiac muscle (Homo sapiens), sequence (Q9H1R3 whole entry, the tested form may be a part): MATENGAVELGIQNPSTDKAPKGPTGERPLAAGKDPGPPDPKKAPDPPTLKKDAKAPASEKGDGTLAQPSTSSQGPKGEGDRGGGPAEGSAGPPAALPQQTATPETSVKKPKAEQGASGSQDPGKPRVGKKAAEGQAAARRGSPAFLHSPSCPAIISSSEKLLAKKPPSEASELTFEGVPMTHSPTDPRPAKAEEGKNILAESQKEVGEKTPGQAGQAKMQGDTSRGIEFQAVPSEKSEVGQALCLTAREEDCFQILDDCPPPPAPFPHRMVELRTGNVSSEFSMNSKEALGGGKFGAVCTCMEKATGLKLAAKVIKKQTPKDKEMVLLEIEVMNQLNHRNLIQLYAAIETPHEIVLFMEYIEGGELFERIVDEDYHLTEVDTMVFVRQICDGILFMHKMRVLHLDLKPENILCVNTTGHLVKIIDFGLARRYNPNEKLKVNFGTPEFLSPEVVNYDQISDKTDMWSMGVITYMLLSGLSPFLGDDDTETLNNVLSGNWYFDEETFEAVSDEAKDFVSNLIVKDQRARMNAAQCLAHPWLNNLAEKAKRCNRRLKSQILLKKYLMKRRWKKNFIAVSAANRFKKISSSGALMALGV
Assay [18] has as its target Non-receptor tyrosine-protein kinase TNK1 (Homo sapiens) (UniProt Q13470). The experiment in a line: Binding affinity to wild-type human full length TNK1 (M1 to P661 residues) expressed in bacterial expression system assessed as residual binding level at 1 uM by Kinomescan method relative to control. The procedure, abridged: as §1
Assay [19] deals with Receptor-type tyrosine-protein kinase FLT3 (Homo sapiens), P36888 [D835H]. The experiment in a line: Binding affinity to human partial length FLT3 D835H mutant (V592 to Y969 residues) expressed in bacterial expression system assessed as residual binding level at 1 uM by Kinomescan method relative to control. The procedure, abridged:
(§3)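 KinomeScan active site-directed competition binding panel (468 kinases), compound tested at 1 μM. Result expressed as remaining kinase signal versus DMSO control (percent of control).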

Assay [20] deals with Phosphatidylinositol 4,5-bisphosphate 3-kinase catalytic subunit alpha isoform (Homo sapiens), P42336 [E545K]. The experiment in a line: Binding affinity to human partial length PIK3CA E545K mutant (R108 to N1068 residues) expressed in mammalian expression system assessed as residual binding level at 1 uM by Kinomescan method relative to control. The procedure, abridged: as §3

Assay [21] deals with Serine/threonine-protein kinase MARK1 (Homo sapiens) (UniProt Q9P0L2). In words: Binding affinity to wild-type human partial length MARK1 (Q30 to T341 residues) expressed in bacterial expression system assessed as residual binding level at 1 uM by Kinomescan method relative to control. The method in brief:
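Active-site-directed competition binding panel of 468 kinases (KinomeScan), compound at 1 μM. The read-out is kinase remaining bound, given as a percentage of the DMSO control. […]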

The values below come from ChEMBL document CHEMBL4354843, “Structure-Based Design of a Potent and Selective Covalent Inhibitor for SRC Kinase That Targets a P-Loop Cysteine” (J Med Chem, 2020).

The source made the active and inactive calls. No cut-off for these calls is given here.

Cyclin-dependent kinase-like 3 (Homo sapiens), sequence (Q8IVW4 whole entry, looked up, the tested form may be a part): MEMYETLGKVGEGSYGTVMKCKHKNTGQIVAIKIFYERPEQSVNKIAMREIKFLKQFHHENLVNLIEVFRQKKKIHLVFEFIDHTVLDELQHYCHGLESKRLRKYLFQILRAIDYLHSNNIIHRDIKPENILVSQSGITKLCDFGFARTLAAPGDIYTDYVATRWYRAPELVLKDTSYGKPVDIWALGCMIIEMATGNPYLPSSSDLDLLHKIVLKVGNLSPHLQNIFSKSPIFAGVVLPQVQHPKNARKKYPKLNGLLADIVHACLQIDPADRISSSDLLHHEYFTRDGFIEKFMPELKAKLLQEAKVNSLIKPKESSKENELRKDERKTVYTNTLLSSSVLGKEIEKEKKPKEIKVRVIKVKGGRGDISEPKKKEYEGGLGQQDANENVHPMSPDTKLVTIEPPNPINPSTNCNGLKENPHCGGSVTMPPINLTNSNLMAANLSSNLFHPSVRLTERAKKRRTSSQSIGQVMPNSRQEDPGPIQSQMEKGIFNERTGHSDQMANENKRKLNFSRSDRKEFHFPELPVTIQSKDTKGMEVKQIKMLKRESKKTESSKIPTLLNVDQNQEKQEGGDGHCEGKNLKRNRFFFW
Non-receptor tyrosine-protein kinase TNK1 (Homo sapiens), sequence (Q13470 whole entry, the tested form may be a part): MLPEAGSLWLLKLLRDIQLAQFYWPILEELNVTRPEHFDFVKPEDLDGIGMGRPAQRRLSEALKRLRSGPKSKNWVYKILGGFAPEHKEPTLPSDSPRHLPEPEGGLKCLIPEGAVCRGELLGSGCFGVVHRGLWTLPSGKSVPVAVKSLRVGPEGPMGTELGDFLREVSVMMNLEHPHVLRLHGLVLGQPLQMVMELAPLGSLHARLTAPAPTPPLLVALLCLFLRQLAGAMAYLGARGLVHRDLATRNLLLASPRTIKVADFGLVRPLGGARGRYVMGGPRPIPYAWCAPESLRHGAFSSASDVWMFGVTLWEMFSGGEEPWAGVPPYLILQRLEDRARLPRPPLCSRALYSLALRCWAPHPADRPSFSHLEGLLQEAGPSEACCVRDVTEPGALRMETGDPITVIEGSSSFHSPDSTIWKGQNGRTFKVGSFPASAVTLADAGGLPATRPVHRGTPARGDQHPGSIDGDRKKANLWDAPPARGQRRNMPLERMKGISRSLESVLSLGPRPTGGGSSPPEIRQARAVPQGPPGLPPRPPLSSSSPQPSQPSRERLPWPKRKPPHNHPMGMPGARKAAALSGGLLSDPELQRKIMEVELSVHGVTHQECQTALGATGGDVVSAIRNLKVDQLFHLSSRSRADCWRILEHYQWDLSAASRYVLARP
Serine/threonine-protein kinase MARK1 (Homo sapiens), sequence (Q9P0L2 whole entry, looked up, the tested form may be a part): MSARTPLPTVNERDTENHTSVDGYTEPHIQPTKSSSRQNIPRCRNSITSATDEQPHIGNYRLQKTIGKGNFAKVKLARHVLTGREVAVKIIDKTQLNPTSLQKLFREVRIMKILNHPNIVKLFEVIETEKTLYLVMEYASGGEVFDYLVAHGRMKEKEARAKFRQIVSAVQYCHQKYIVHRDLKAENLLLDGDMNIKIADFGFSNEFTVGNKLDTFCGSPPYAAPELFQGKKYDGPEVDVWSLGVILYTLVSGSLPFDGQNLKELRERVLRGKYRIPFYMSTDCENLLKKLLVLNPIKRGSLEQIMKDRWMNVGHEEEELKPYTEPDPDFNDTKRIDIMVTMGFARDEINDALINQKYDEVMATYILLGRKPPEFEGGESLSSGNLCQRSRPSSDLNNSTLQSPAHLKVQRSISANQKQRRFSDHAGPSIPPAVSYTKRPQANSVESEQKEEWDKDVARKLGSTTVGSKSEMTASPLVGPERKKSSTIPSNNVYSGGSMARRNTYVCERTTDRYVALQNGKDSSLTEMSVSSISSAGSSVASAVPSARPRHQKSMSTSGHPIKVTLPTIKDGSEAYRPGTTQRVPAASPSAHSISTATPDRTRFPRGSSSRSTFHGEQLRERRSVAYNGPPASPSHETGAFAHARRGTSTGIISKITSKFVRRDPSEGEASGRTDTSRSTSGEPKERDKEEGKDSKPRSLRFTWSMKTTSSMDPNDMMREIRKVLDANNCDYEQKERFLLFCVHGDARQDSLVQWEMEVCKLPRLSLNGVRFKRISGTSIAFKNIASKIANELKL
Beta-adrenergic receptor kinase 1 (Homo sapiens), sequence (P25098 whole entry, the tested form may be a part): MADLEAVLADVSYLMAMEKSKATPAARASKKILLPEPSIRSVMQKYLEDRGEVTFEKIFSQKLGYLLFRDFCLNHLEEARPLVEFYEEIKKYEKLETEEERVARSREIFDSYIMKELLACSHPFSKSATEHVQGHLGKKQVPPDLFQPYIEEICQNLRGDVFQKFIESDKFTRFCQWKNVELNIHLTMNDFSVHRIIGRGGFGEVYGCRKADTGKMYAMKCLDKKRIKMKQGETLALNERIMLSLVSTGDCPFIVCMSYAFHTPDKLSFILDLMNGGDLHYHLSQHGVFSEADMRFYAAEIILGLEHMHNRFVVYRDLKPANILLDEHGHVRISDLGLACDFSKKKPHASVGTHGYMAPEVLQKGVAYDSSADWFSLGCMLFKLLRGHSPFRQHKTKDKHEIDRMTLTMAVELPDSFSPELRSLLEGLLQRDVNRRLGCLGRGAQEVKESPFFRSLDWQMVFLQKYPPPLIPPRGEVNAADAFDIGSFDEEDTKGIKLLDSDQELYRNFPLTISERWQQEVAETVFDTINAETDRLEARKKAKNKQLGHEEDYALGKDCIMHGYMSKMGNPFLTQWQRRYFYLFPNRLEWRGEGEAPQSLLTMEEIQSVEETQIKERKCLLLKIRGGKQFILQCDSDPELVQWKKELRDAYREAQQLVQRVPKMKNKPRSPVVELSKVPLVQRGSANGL

With `C=CC(=O)Nc1ccccc1Nc1nc(Nc2ccc(N3CCN(C)CC3)cc2)ncc1C(=O)Nc1c(C)cccc1Cl`, the Activity in assay [1] came out at 72%; in assay [2] it was 93%; in assay [4], 100%; in [5], 100%; in assay [6], 100%; in [8] it was 100%. Also, the Activity in assay [9] was found to be 85%; in assay [10] it was 100%; in assay [11], 48%; in [12], 100%; in assay [13], 100%; in [14], 100%. Further, the Activity in [15] turned out to be 97%; in assay [16], 100%; in assay [17], 100%; in assay [18] it was 29%; in [19], 95%; in assay [20], 79%. For the same compound, the Activity in assay [21] is 99%. In addition, the inhibition result in assay [3] was “inactive”. In [7], this compound showed a concentration for half-maximal inhibition (IC50) of 3 nM.
